tolC growth inh: E. coli tolC mutant growth inhibition | E. coli BW25113 tolC mutant growth, OD615 | growth inhibition, % at 10 µM (by protocol) | hit rate 2.2% among 65,000;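 active = growth inhibition at or above a cutoff equal to the mean over every tested compound plus 3 SD, cut at about 60% in these data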;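 also: growth measured after 20 h incubation at 37 °C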
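Material: E. coli BW25113 ΔtolC::kan, tolC deletion mutant strain. Measure: percent growth inhibition. Schedule: 37 °C, 20 h exposure. Doses: single-point testing at 10 µM. Signal: A615 absorbance measurement. Buffer or medium: kanamycin-containing LB broth (50 µg/mL).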
HePTP inhibitor: human HePTP phosphatase inhibition; P35236; recombinant HePTP phosphatase activity, OD absorbance; inhibition, % at 20 µM; hit rate 0.64% among 110,000; in the data active = inhibition above about 50%
Target sequence (P35236 whole entry, looked up): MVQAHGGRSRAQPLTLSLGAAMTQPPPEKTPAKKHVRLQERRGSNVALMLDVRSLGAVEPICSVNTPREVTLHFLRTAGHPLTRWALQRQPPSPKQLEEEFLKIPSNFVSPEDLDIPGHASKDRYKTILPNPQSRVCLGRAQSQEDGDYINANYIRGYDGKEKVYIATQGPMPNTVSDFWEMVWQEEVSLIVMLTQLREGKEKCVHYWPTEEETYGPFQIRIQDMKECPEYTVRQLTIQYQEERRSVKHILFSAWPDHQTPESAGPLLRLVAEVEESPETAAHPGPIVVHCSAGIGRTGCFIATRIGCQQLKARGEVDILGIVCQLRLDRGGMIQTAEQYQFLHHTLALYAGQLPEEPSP
PostGolgi yeast: growth inhibition of a yeast mutant, post-Golgi transport screen | post-Golgi transport phenotypic cell assay | inhibition, % at 10 µM | hit rate 0.9% among 98,000 | AID 739;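 also: yeast cells grown in 1536-well plates; yeast grown about 18 h at 30C before absorbance read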
Ecoli WT expand: growth inhibitors of E. coli BW25113 wild type; growth inhibition, % at 100 µM; OD600 absorbance; AID 710; hit rate 0.15% among 98,000;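 active = growth inhibition above about 50% at one test dose, limit read from the data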;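 also: growth measured after 20 h incubation at 37 °C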
PostGolgi ctrl: growth of the yeast control strain, post-Golgi counter-screen | AID 738 | efflux-deficient yeast background strain, growth absorbance A615, 16 h | hit rate 5% among 98,000 | inhibition, % at 10 µM
PLAP activator: human PLAP activation | P05187 | purified PLAP enzyme, luminescent substrate read-out; stronger effect = higher value | activation fold at 20 µM | hit rate 1.2% among 96,000; in the data active = activation fold above about 2
A number is an active result; - = inactive; . = not tested or not shown. Hits are enriched below; roughly 5.5% of the tested compounds scored in any of these assays. Rule as the data show it, unless noted: active = inhibition above about 30%; inactive = the rest.

SMILES	tolC growth inh	HePTP inhibitor	PostGolgi yeast	Ecoli WT expand	PostGolgi ctrl	PLAP activator
O=C(O)C1C2C=CC(C2)C1C(=O)N1CCOCC1 (stereo unspecified)	-	-	-	-	52.6	-
CCc1ccc(S(=O)(=O)NCc2cn3ccccc3n2)s1	-	-	-	-	-	2
O=C(/C=C/Nc1cccc(O)c1)c1ccc(Cl)cc1	.	-	.	.	.	.
N=C1S/C(=C\c2ccc(-c3cccc(C(=O)O)c3)o2)C(=O)N1c1ccc2c(c1)OCO2	.	102.7	.	.	.	.
C1=C(CCNC2=NCCCCC2)CCCC1	-	-	-	-	32	-
CCOC(=O)c1ccccc1N1C(=O)C=CC1=O	.	-	.	.	.	.
CCOC(=O)c1nnn(-c2nonc2N)c1CN1CCc2ccccc2C1	-	-	-	-	-	-
O=C(COc1ccc(Br)cc1)Nc1cc(Cl)c(Cl)cc1Cl	.	-	.	.	.	.
Cc1cccc(N2CCN(C(=O)c3c(C)nn(Cc4ccccc4Cl)c3C)CC2)c1C	.	.	-	-	37.6	-
Cc1cc(=O)[nH]c(-n2nc(C)c(Oc3ccccc3O)c2C)n1	-	-	-	-	-	-
CN1CCN(CCCNC(=O)Cn2nc(-c3ccccc3)ccc2=O)CC1	-	-	41	-	-	-
CCC(=O)N1CCCc2cc(S(=O)(=O)N3CCCc4ccccc43)ccc21	-	-	-	-	35.2	-
O=C(C1CCCN(c2nnc(-n3cccc3)s2)C1)N1CCN(c2ccccc2)CC1 (stereo unspecified)	-	-	-	-	41.1	-
C=CCOCCN(CCOCC=C)C1=NS(=O)(=O)c2cc([N+](=O)[O-])ccc21	.	-	.	.	.	.
COc1ccc(C(=O)N/N=C/c2ccc(Sc3nnnn3-c3ccccc3)o2)cc1OC	.	-	.	.	.	.
CN(C)/C=C/C(=O)c1nnn(C2CCCCC2)c1NC1CCCCC1	-	-	-	-	31	-
Cc1c(OCc2ccc([N+](=O)[O-])cc2)ccc2c3c(c(=O)oc12)CCCC3	.	-	.	.	.	.
C/C(=N\OC(=O)Nc1ccccc1)c1ccccn1	.	-	.	.	.	.
O=c1/c(=C/c2ccc3c(c2)OCO3)sc2nc3ccccc3n12	.	-	.	.	.	.
O=C(/C=C/c1ccc(Cl)cc1Cl)Nc1nn[nH]n1	.	87	.	.	.	.
Cc1cccc(OCC(=O)N2CCN(c3ccccn3)CC2)c1	.	-	.	.	.	.
Cc1ccc(NC(=O)c2ccccc2O)cc1	91.8	-	-	-	-	.
O=C1c2cccc3c(N4CCCCC4)ccc(c23)C(=O)N1CCO	.	-	-	-	-	-
CCc1ccccc1N(C)C(=O)CCc1nc(-c2ccc(C)cc2)no1	100	-	-	-	44	-
O=C(Nc1cccc(Cl)c1)N(CCN1CCOCC1)Cc1cccc(Cl)c1	100.0	-	-	-	-	-
SMILES	tolC growth inh	HePTP inhibitor	PostGolgi yeast	Ecoli WT expand	PostGolgi ctrl	PLAP activator
Cc1ccc(N(CC(=O)NCc2ccccc2C)S(C)(=O)=O)cc1	.	-	.	.	.	.
Nc1ccc(S(=O)(=O)Nc2nccc(/C=C\c3ccccc3Cl)n2)cc1	.	-	.	.	.	.
Cc1cccc(C)c1Nc1nnc(SCc2cc([N+](=O)[O-])cc3c2OCOC3)s1	.	.	-	-	33.4	-
Cc1ccc(-n2nnnc2SCC(=O)NNC(=O)c2ccco2)c(C)c1	.	.	-	-	-	2
O=S(=O)(c1cccc(-c2csc(-c3cccnc3)n2)c1)N1CCCCC1	-	-	-	-	32.1	-
Cc1ccc(C(=O)N2c3ccc(F)cc3CCC2C)o1 (stereo unspecified)	-	-	-	-	-	-
O=C(Nc1nc(-c2ccccn2)cs1)c1ccc(Cl)s1	100.0	-	37.0	-	-	-
CCC1CCc2c(sc(NC(=O)c3ccc(Br)o3)c2C(=O)OC)C1 (stereo unspecified)	.	103.7	.	.	.	.
Cc1ccc(S(=O)(=O)NC(=O)NCc2ccccc2)cc1	.	.	-	-	-	-
O=C(NCc1ccccc1Cl)C(=O)Nc1ccccc1F	.	-	.	.	.	.
COC(=O)C(NC(C)=O)C12CC3CC(CC(C3)C1)C2 (stereo unspecified)	.	-	.	.	.	.
O=S(=O)(c1cccc2cccnc12)N1CCN(c2ccccc2)CC1	.	-	-	-	-	-
CCOC(=O)c1ccc(NC(=S)NC(NC(=O)Cc2ccccc2)C(Cl)(Cl)Cl)cc1 (stereo unspecified)	.	104	.	.	.	.
Cc1cccc(C)c1OCC(=O)Nc1cccc(-c2nnc(-c3ccccc3)o2)c1	-	-	-	-	-	-
COc1ccc(C(=O)N2c3ccc(F)cc3CCC2C)cc1OC (stereo unspecified)	-	-	-	-	37.5	-
CC1(c2cnc(Nc3ccccc3)s2)CCC(=O)O1 (stereo unspecified)	-	-	-	-	39	-
COCCNC(=O)COc1cccc2ccccc12	.	-	.	.	.	.
Cc1ccc(C2CN(C)C3(C(=O)Nc4ccccc43)C23COc2ccccc2C3=O)cc1 (stereo unspecified)	.	.	-	-	80	-
Cc1ccc2c(c1)-c1c(ssc1=S)C(C)(C)N2C(=O)CC(C)C	.	-	.	.	.	.
Cc1ccc(-c2cc(NC(=O)CSc3n[nH]c(N)n3)n(-c3ccccc3)n2)cc1	.	.	-	-	-	2.3
Cc1cc(C)nc(NC(=O)/C=C/c2ccc(Cl)cc2Cl)c1	.	-	-	-	57	-
Clc1ccccc1CSc1snnc1-c1ccccc1	.	.	-	-	-	-
Cc1sc2nc(-c3ccc(Br)cc3)[nH]c(=O)c2c1C	.	-	.	.	.	.
COc1ccc2nc3c(cc2c1)c(NC(=O)c1cccs1)nn3CC(C)C	78	-	-	-	37	-
CC(=O)NC(CC(=O)Nc1ccc(S(=O)(=O)N2CCCC2)cc1)c1ccccc1 (stereo unspecified)	-	-	-	-	-	-
SMILES	tolC growth inh	HePTP inhibitor	PostGolgi yeast	Ecoli WT expand	PostGolgi ctrl	PLAP activator
CC(C)[C@H](NC(=O)NC1CCCc2ccccc21)C(=O)O (stereo partly specified)	-	-	-	-	33	-
CN(Cc1ccccc1)C(=O)c1cc2nc(-c3ccc(Cl)cc3)cc(C(F)(F)F)n2n1	.	-	.	.	.	.
C=C(C)COc1ccc(-c2ncncc2Oc2ccc(OC)cc2)c(O)c1	66	-	66	-	-	-
COc1ccc2nc(NC(=O)CNS(=O)(=O)c3cccs3)sc2c1	.	.	-	-	-	2.5
CC(C)c1ccc(OC(=O)NCCO)cc1	-	-	-	-	-	-
Cc1ccc(/C=C2/C=C(c3ccccc3)OC2=O)cc1	.	-	.	.	.	.
Cc1nn(Cc2ccc(C(=O)N3c4ccc(F)cc4CCC3C)o2)c(C)c1Br (stereo unspecified)	96.5	-	-	-	-	-
COc1ccc2ccccc2c1-c1nnc2ccc(C(F)(F)F)cn12	.	-	.	.	.	.
COc1cc(/C=N/NC(=S)Cc2ccccc2)cc(OC)c1OC	.	103.9	.	.	.	.
CCn1cc(Cl)c(C(=O)Nc2nc3ccccc3n2CCN2CCCCC2)n1	-	-	-	-	-	2.3
OC1CCN(c2c3c(nc4cc(-c5ccc(F)cc5)nn24)CCC3)CC1	.	.	-	-	48.9	-
